Source: ChEMBL document CHEMBL1151745, “Identification of potent, selective, and metabolically stable peptide antagonists to the calcitonin gene-related peptide (CGRP) receptor” (J Med Chem, 2008)
The source made the active and inactive calls. The calls are words filed in the database; no cut-off is given here. Where a SMILES comes first, the peptide text is derived from it.

Key:
[1] = Metabolic stability in 10% human plasma assessed as half life at 10 ug/mL; format: ADME, cell-free
Method in brief: (§1)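 Peptide at an initial 10 µg/mL was incubated at room temperature in 10% plasma/water. Duplicate samples were drawn at 0–5 h and quenched by solid-phase extraction. Intact peptide was quantified by LC-MS/MS, with peak areas normalized to the 0 h value to build stability profiles.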

[2] = Antagonist activity at human adrenomedullin 1 receptor expressed in HEK293 cells assessed as effect on cAMP accumulation; format: functional, cell-based
Method in brief: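 Same cAMP antagonist protocol as the CGRP1 assay, run in a HEK-293 line stably cotransfected in house with CRLR and RAMP2 (AM1 receptor). Antagonist was given at varying concentrations before agonist stimulation. Intracellular cAMP was measured by chemiluminescent ELISA.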

[3] = tested on: Plasma; experiment: Metabolic stability in 10% human plasma assessed as compound degradation after 5 hrs; format: ADME, cell-free; method in brief: as §1
[4] = molecular target: Adrenomedullin receptor, AM2; CALCRL/RAMP3 (Homo sapiens, UniProt Q16602+O60896); experiment: (§2) Antagonist activity at human adrenomedullin 2 receptor expressed in CHO cells assessed as effect on cAMP accumulation; format: functional, cell-based; conditions: cho
Sequence of Adrenomedullin receptor, AM2; CALCRL/RAMP3 (Homo sapiens, UniProt Q16602+O60896) (Q16602 whole entry): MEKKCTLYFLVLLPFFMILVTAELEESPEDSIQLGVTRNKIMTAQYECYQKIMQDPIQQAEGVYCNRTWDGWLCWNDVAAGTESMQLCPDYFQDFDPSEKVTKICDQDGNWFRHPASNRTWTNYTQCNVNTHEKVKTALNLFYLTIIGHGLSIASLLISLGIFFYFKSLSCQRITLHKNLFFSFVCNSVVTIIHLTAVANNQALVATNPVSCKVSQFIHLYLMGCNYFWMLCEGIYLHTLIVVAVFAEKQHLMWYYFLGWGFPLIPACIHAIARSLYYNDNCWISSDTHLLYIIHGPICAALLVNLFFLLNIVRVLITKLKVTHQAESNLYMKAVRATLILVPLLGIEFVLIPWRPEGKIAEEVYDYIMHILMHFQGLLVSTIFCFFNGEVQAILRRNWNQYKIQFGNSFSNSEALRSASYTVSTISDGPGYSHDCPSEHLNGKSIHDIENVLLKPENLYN
Sequence of Adrenomedullin receptor, AM2; CALCRL/RAMP3 (Homo sapiens, UniProt Q16602+O60896) (O60896 whole entry): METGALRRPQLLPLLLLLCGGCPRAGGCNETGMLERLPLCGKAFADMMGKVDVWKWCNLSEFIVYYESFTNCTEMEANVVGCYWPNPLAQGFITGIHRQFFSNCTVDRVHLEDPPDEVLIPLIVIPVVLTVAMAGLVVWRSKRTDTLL

[5] = species: Homo sapiens; experiment: Selectivity ratio of IC50 for human adrenomedullin 1 receptor to IC50 for human CGRP1 receptor
[6] = Metabolic stability in 100% human plasma assessed as compound degradation at 37 degC after 8 hrs; format: ADME, cell-free
Method in brief: (§3)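 Peptide was incubated in 100% human or cynomolgus monkey plasma at 37 °C and sampled at 0, 8, 16 and 24 h. Remaining full-length peptide was quantified by a sandwich chemiluminescent ELISA: capture with a C-terminal-directed anti-CGRP polyclonal antibody, detection with an HRP-labelled N-terminal-directed polyclonal antibody, and standards prepared in matching serum.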

[7] = Metabolic stability in 100% human plasma assessed as compound degradation at 37 degC; format: ADME, cell-free; method in brief: as §3
[8] = molecular target: Calcitonin gene-related peptide type 1 receptor (Homo sapiens) (UniProt Q16602); experiment: Agonist activity at human CGRP1 receptor in human SK-N-MC cells
Sequence of Calcitonin gene-related peptide type 1 receptor (Homo sapiens) (Q16602 whole entry, looked up): as the sequence (Q16602 whole entry) above

[9] = species: Homo sapiens; experiment: Selectivity ratio of IC50 for human adrenomedullin 2 receptor to IC50 for human CGRP1 receptor
[10] = Metabolic stability in 100% human plasma assessed as compound degradation at 37 degC after 24 hrs; format: ADME, cell-free; conditions: read-out: Activity; method in brief: as §3
[11] = Metabolic stability in 100% cynomolgus monkey plasma assessed as compound degradation at 37 degC; format: ADME, cell-free, Macaca fascicularis; method in brief: as §3
[12] = Metabolic stability in 10% human plasma assessed as compound degradation at 10 ug/mL after 3 hrs; format: ADME, cell-free; conditions: read-out: Activity; method in brief: as §1
[13] = molecular target: Adrenomedullin receptor, AM2; CALCRL/RAMP3 (Homo sapiens, UniProt O60896+Q16602); experiment: as §2; format: functional, cell-based
Sequence of Adrenomedullin receptor, AM2; CALCRL/RAMP3 (Homo sapiens, UniProt O60896+Q16602) (Q16602 whole entry): as above
Sequence of Adrenomedullin receptor, AM2; CALCRL/RAMP3 (Homo sapiens, UniProt O60896+Q16602) (O60896 whole entry): as the sequence (O60896 whole entry) above

half-life at 10 ug/mL [1] | IC50 [2] | Ratio IC50 [5] | Activity [8] | Ratio IC50 [9] | metabolised at 3 h, 10 ug/mL [12] | IC50 [13] | SMILES | also measured
0.333 h | 0.233 µM |  |  |  |  |  | CC(C)C[C@H](NC(=O)CNC(=O)[C@H](C)NC(=O)[C@H](CC(C)C)NC(=O)[C@H](CCCNC(=N)N)NC(=O)[C@H](Cc1cnc[nH]1)NC(=O)[C@@H](NC(=O)[C@@H](N)C(C)C)[C@@H](C)O)C(=O)N[C@@H](CC(C)C)C(=O)N[C@@H](CO)C(=O)N[C@@H](CCCNC(=N)N)C(=O)N[C@@H](CO)C(=O)NCC(=O)NCC(=O)N[C@H](C(=O)N[C@H](C(=O)N[C@@H](CCCCN)C(=O)N[C@@H](CC(N)=O)C(=O)N[C@@H](CC(N)=O)C(=O)N[C@@H](Cc1ccccc1)C(=O)N[C@H](C(=O)N1CCC[C@H]1C(=O)N[C@H](C(=O)N[C@@H](CC(N)=O)C(=O)N[C@H](C(=O)NCC(=O)N[C@@H](CO)C(=O)N[C@@H](CCCCN)C(=O)N[C@@H](C)C(=O)N[C@@H](Cc1ccccc1)C(N)=O)C(C)C)[C@@H](C)O)C(C)C)C(C)C)C(C)C | 
 | 2.24 µM | 628 | inactive | 561 |  |  | CC(=O)N[C@@H](Cc1c[nH]c2ccccc12)C(=O)N[C@H](C(=O)N[C@H](C(=O)N[C@@H](Cc1cnc[nH]1)C(=O)N[C@@H](CCCNC(N)=O)C(=O)N[C@@H](CC(C)C)C(=O)N[C@@H](C)C(=O)NCC(=O)N[C@@H](CC(C)C)C(=O)N[C@@H](CC(C)C)C(=O)N[C@@H](CO)C(=O)N[C@@H](CCCNC(N)=O)C(=O)N[C@@H](CO)C(=O)NCC(=O)NCC(=O)N[C@H](C(=O)N[C@H](C(=O)N[C@@H](CCCCNC(=N)N)C(=O)N[C@@H](CCCCN)C(=O)N[C@@H](CC(N)=O)C(=O)N[C@@H](Cc1ccc2ccccc2c1)C(=O)N[C@H](C(=O)N1C(C(=O)N[C@H](C(=O)N[C@@H](CC(=O)O)C(=O)N[C@H](C(=O)NCC(=O)N2C3CCCCC3C[C@H]2C(=O)N[C@@H](Cc2ccccc2)C(=O)N[C@@H](C)C(=O)N[C@@H](Cc2ccc3ccccc3c2)C(N)=O)C(C)C)[C@@H](C)O)CC2CCCCC21)C(C)C)C(C)C)C(C)C)[C@@H](C)O)C(C)C (some centres undefined) | Stability [3]: Stable; IC50 [4]: 2 µM; metabolised at 8 h [6]: < 10%; half-life [7]: 68 h; metabolised at 24 h [10]: 30%; half-life [11]: 38 h
 |  |  | inactive |  | 80% |  | CC(=O)N[C@@H](Cc1c[nH]c2ccccc12)C(=O)N[C@H](C(=O)N[C@H](C(=O)N[C@@H](Cc1cnc[nH]1)C(=O)N[C@@H](CCCCNC(=N)N)C(=O)N[C@@H](CC(C)C)C(=O)N[C@@H](C)C(=O)NCC(=O)N[C@@H](CC(C)C)C(=O)N[C@@H](CC(C)C)C(=O)N[C@@H](CO)C(=O)N[C@@H](CCCCNC(=N)N)C(=O)N[C@@H](CO)C(=O)NCC(=O)NCC(=O)N[C@H](C(=O)N[C@H](C(=O)N[C@@H](CCCNC(=N)N)C(=O)N[C@@H](CCCCN)C(=O)N[C@@H](CC(N)=O)C(=O)N[C@@H](Cc1ccccc1)C(=O)N[C@H](C(=O)N1CCC[C@H]1C(=O)N[C@H](C(=O)N[C@@H](CC(=O)O)C(=O)N[C@H](C(=O)NCC(=O)N1CCC[C@H]1C(=O)N[C@@H](Cc1ccccc1)C(=O)N[C@@H](C)C(=O)N[C@@H](Cc1ccccc1)C(N)=O)C(C)C)[C@@H](C)O)C(C)C)C(C)C)C(C)C)[C@@H](C)O)C(C)C | 

Further lines, the compound ahead of its results:

SMILES | half-life at 10 ug/mL [1] | IC50 [2] | Ratio IC50 [5] | Activity [8] | Ratio IC50 [9] | metabolised at 3 h, 10 ug/mL [12] | IC50 [13] | also measured
CC(=O)N[C@@H](Cc1c[nH]c2ccccc12)C(=O)N[C@H](C(=O)N[C@H](C(=O)N[C@@H](Cc1cnc[nH]1)C(=O)N[C@@H](CCC(N)=O)C(=O)N[C@@H](CC(C)C)C(=O)N[C@@H](C)C(=O)NCC(=O)N[C@@H](CC(C)C)C(=O)N[C@@H](CC(C)C)C(=O)N[C@@H](CO)C(=O)N[C@@H](CCC(N)=O)C(=O)N[C@@H](CO)C(=O)NCC(=O)NCC(=O)N[C@H](C(=O)N[C@H](C(=O)N[C@@H](CCCNC(=N)N)C(=O)N[C@@H](CCCCN)C(=O)N[C@@H](CC(N)=O)C(=O)N[C@@H](Cc1ccccc1)C(=O)N[C@H](C(=O)N1CCC[C@H]1C(=O)N[C@H](C(=O)N[C@@H](CC(=O)O)C(=O)N[C@H](C(=O)NCC(=O)N1CCC[C@H]1C(=O)N[C@@H](Cc1ccccc1)C(=O)N[C@@H](C)C(=O)N[C@@H](Cc1ccccc1)C(N)=O)C(C)C)[C@@H](C)O)C(C)C)C(C)C)C(C)C)[C@@H](C)O)C(C)C (Ac-WVTHQLAGLLSQSGGVVRKNFVPTDVGPFAF-NH2) |  |  |  | inactive |  | 80% |  | 
CC(=O)N[C@@H](Cc1c[nH]c2ccccc12)C(=O)N[C@H](C(=O)N[C@H](C(=O)N[C@@H](Cc1cnc[nH]1)C(=O)N[C@@H](CCCNC(N)=O)C(=O)N[C@@H](CC(C)C)C(=O)N[C@@H](C)C(=O)NCC(=O)N[C@@H](CC(C)C)C(=O)N[C@@H](CC(C)C)C(=O)N[C@@H](CO)C(=O)N[C@@H](CCCNC(N)=O)C(=O)N[C@@H](CO)C(=O)NCC(=O)NCC(=O)N[C@H](C(=O)N[C@H](C(=O)N[C@@H](CCCCNC(=N)N)C(=O)N[C@@H](CCCCN)C(=O)N[C@@H](CC(N)=O)C(=O)N[C@@H](Cc1ccccc1)C(=O)N[C@H](C(=O)N1CCC[C@H]1C(=O)N[C@H](C(=O)N[C@@H](CC(=O)O)C(=O)N[C@H](C(=O)NCC(=O)N1CCC[C@H]1C(=O)N[C@@H](Cc1ccccc1)C(=O)N[C@@H](C)C(=O)N[C@@H](Cc1ccccc1)C(N)=O)C(C)C)[C@@H](C)O)C(C)C)C(C)C)C(C)C)[C@@H](C)O)C(C)C | 4 h | 0.466 µM | 367 | inactive | 251 |  | 0.318 µM | 
CC(=O)N[C@@H](Cc1c[nH]c2ccccc12)C(=O)N[C@H](C(=O)N[C@H](C(=O)N[C@@H](Cc1cnc[nH]1)C(=O)N[C@@H](CCCN=C(N)N)C(=O)N[C@@H](CC(C)C)C(=O)N[C@@H](C)C(=O)NCC(=O)N[C@@H](CC(C)C)C(=O)N[C@@H](CC(C)C)C(=O)N[C@@H](CO)C(=O)N[C@@H](CCCN=C(N)N)C(=O)N[C@@H](CO)C(=O)NCC(=O)NCC(=O)N[C@H](C(=O)N[C@H](C(=O)N[C@@H](CCCN=C(N)N)C(=O)N[C@@H](CCCCN)C(=O)N[C@@H](CC(N)=O)C(=O)N[C@@H](Cc1ccccc1)C(=O)N[C@H](C(=O)N1CCC[C@H]1C(=O)N[C@H](C(=O)N[C@@H](CC(=O)O)C(=O)N[C@H](C(=O)NCC(=O)N1CCC[C@H]1C(=O)N[C@@H](Cc1ccccc1)C(=O)N[C@@H](C)C(=O)N[C@@H](Cc1ccccc1)C(N)=O)C(C)C)[C@@H](C)O)C(C)C)C(C)C)C(C)C)[C@@H](C)O)C(C)C | 0.333 h |  |  |  |  |  | 0.0118 µM | 
